Screening results from PubChem.
Sampled rows, rich in hits. Any-hit rate of the full collection: about 3%.
SENP8 block-1: human SENP8 protease inhibitors, primary screen, biochemical, fluorescence, Nedd8 protein substrate, uHTS; Sentrin-specific protease 8 (Homo sapiens), Q96LD8; recombinant SENP8; inhibition, % at 20 µM; 360,000 tested, 0.64% active; AID 602440, 2012; in the data active = inhibition mostly above about 40%, no sharp cut-off; inactive = mostly below about 27%
UBC13 inh: UBC13 polyubiquitin chain formation inhibitors, primary screen, biochemical, TR-FRET, uHTS. Ubiquitin-conjugating enzyme E2 N (Homo sapiens), P61088. inhibition, % at 20 µM. 330,000 tested, 0.47% active. AID 485273, 2010; in the data active = inhibition above about 45%, passing the limit was not always enough
Target sequence (P61088 whole entry, looked up): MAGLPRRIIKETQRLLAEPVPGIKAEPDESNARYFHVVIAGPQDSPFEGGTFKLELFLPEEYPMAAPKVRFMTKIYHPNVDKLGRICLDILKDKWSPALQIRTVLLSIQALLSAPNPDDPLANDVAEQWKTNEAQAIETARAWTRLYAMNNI
SENP6 block: SENP6 protease inhibitors, primary screen, biochemical, luminescence, uHTS; Sentrin-specific protease 6 (Homo sapiens), Q9GZR1; Recombinant SENP6 catalytic domain, aminoluciferin luminescence; inhibition, % at 10 µM; 330,000 tested, 1.8% active; AID 2599, 2010;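 active = inhibition above about 50% at the single tested dose, limit read from the data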;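 note: plate controls were DMSO wells with enzyme for no effect and DMSO wells lacking enzyme for full effect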
Target sequence (Q9GZR1 628-1112 limits assumed): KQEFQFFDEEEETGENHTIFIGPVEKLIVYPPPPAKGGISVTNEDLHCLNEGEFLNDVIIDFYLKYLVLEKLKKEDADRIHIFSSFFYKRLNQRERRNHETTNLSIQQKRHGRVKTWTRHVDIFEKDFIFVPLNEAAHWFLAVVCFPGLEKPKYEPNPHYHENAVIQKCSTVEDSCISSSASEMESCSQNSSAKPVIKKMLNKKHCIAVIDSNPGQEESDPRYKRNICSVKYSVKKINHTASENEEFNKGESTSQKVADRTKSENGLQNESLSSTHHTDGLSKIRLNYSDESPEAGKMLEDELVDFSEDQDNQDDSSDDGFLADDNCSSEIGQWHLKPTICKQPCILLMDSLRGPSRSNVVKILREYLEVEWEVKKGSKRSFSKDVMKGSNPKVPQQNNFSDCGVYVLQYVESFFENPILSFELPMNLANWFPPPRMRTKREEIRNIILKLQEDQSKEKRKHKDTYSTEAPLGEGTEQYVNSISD
Apaf-1 inh: inhibitors of human Apaf-1 apoptosome, primary screen, biochemical, DEVD-Rh110 fluorescence, uHTS. reconstituted apoptosome caspase-3 activity. inhibition, % at 20 µM. 330,000 tested, 0.71% active. AID 489030, 2010; active = inhibition of at least 40% at 20 µM;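 note: plate controls were DMSO wells for no effect and DEVD-CHO caspase inhibitor wells for full effect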
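System: reconstituted apoptosome with Apaf-1, cytochrome c, caspase-9, procaspase-3, dATP; Signal: Rh110 fluorescence intensity; Schedule: 30 min compound preincubation, 50 min activation, room temperature; Reagent: cytochrome c trigger plus (Z-DEVD)2-Rh110 caspase-3 substrate.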
SENP7 inh: SENP7 protease inhibitors, primary screen, biochemical, luminescence, uHTS. inhibition, % at 5 µM. 330,000 tested, 1.5% active. AID 434973, 2010. recombinant SENP7, Z-RLRGG-aminoluciferin luminescence, 40 min;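 active = inhibition above about 50% at the single test dose, limit read from the data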;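 note: plate controls were DMSO with enzyme for no effect and no enzyme buffer wells for full effect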
SENP8 block-2: SENP8 protease inhibitors, primary screen, biochemical, luminescence | AID 2540, 2010 | purified SENP8, Z-RLRGG-aminoluciferin cleavage | Sentrin-specific protease 8 (Homo sapiens), Q96LD8 | inhibition, % at 10 µM | 330,000 tested, 1.2% active; in the data active = inhibition above about 50%
Apaf-1 inh conf2: Apaf-1 inhibitors, single-dose retest, confirmation, biochemical, fluorescence, DEVD-Rh110, 20 µM. shares compounds with Apaf-1 inh. reconstituted apoptosome, caspase-3 DEVD-Rh110 fluorescence. inhibition, % at 20 µM. 1,800 tested, 25% active. AID 504614, 2011;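 active = mean inhibition of at least 40% at 20 µM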;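 note: plate controls were DMSO wells for no effect and DEVD-CHO caspase inhibitor control wells for full effect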
Rh110 interf inh: Rh110 fluorescence interference by putative Apaf-1 inhibitors, confirmation, artefact control for Apaf-1 inhibitor project, biochemical, 20 µM. shares compounds with Apaf-1 inh. quenched caspase reaction. activation (fluorescence interference), % at 20 µM. 1,800 tested, under 10 active;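 active = signal rise of 40% or more at 20 µM, treated as a fluorescence artifact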
Numbers without * were called inactive.

`CSc1nc2ccc(NC(=O)c3ccco3)cc2s1` gave SENP8 block-1 0.3, UBC13 inh -12.0, SENP6 block 4.6, Apaf-1 inh 12.3, SENP7 inh 10.1 and SENP8 block-2 -4.6.
Screening Oc1[nH]c2ccccc2c1N=NC(=S)NCCc1ccccc1 returned SENP8 block-1 34.7.
`CC1(C(=O)Nc2ccc3ccccc3c2)CCC(=O)N1C1CC1` (centres undefined) gave SENP8 block-1 13.0.
Screening COc1ncnc2c1sc1nc(-c3ccccc3)c3c(c12)CCCC3 returned SENP8 block-1 1.3, UBC13 inh 11.7, SENP6 block 8.1, Apaf-1 inh 17.0, SENP7 inh 4.9 and SENP8 block-2 1.5.
CC/C(=N/Nc1ccccc1C)c1cnnc(SC)n1 was read as SENP8 block-1 11.2, UBC13 inh -16.1, SENP6 block 27.0, Apaf-1 inh 40.7*, SENP7 inh 6.8, SENP8 block-2 0.3, Apaf-1 inh conf2 2.1 and Rh110 interf inh -7.9.
For C=CCNC(=O)c1ccc2c3n(nc2c1)-c1ccc(Cl)cc1CO3 the results were SENP8 block-1 -83.6, UBC13 inh -10.6, SENP6 block 31.1, Apaf-1 inh 4.3, SENP7 inh 6.0 and SENP8 block-2 19.2.
Screening Cc1cc2cc(CNC(=O)c3ccc(S(=O)(=O)N(C)C)cc3)ccc2n1C returned SENP8 block-1 -48.3, UBC13 inh 5.8, SENP6 block 9.8, Apaf-1 inh 45.4*, SENP7 inh 1.0, SENP8 block-2 4.7, Apaf-1 inh conf2 8.8 and Rh110 interf inh 7.7.
`Cc1ccc2cc(C)c3nnc(SCc4ccc(C(=O)O)cc4)n3c2c1C` gave SENP8 block-1 -21.8, UBC13 inh -0.1, SENP6 block -21.5, Apaf-1 inh -22.4, SENP7 inh -0.7 and SENP8 block-2 -8.9.
O=C(c1ccc(Cn2c(=O)[nH]c3ccccc3c2=O)cc1)N1CCN(c2ccc(Cl)cc2)CC1 was read as SENP8 block-1 10.1, UBC13 inh -8.0, SENP6 block -21.4, Apaf-1 inh 41.4*, SENP7 inh -9.2, SENP8 block-2 -1.7, Apaf-1 inh conf2 14.4 and Rh110 interf inh 4.3.
For O=C(Nc1cccc([N+](=O)[O-])c1)c1ccc(-c2ccccc2)cc1 the results were SENP8 block-1 13.5, UBC13 inh -2.8, SENP6 block -6.0, Apaf-1 inh -9.8, SENP7 inh -13.4 and SENP8 block-2 -1.2.
CC1(C(=O)NS(=O)(=O)C2CC2)CCN(C(=O)c2ccccc2C(F)(F)F)C1 (centres undefined) was read as SENP8 block-1 -0.6.
`O=C(CCCN1C(=O)c2cccnc2Oc2ccc(Cl)cc21)N1CCCCC1` gave SENP8 block-1 10.4, UBC13 inh -6.2, SENP6 block -1.6, Apaf-1 inh 15.7, SENP7 inh 3.1 and SENP8 block-2 3.7.
CC(C)Oc1ccccc1OC1(C)CCN(Cc2ccc(OC(F)(F)F)cc2)C1 (centres undefined) was read as SENP8 block-1 24.2.
For COc1ccccc1OCC(=O)NCC1CCCN(C(=O)c2ccccc2SC)C1 (centres undefined) the results were SENP8 block-1 0.4, UBC13 inh 3.4, SENP6 block -7.9, Apaf-1 inh 50.9*, SENP7 inh -1.9, SENP8 block-2 -8.5, Apaf-1 inh conf2 10.2 and Rh110 interf inh -0.9.
For O=C(CN(Cc1ccccc1)S(=O)(=O)c1ccc(F)cc1)NCc1ccccn1 the results were SENP8 block-1 5.9, UBC13 inh -10.4, SENP6 block -1.8, Apaf-1 inh 0.1, SENP7 inh -2.1 and SENP8 block-2 -2.8.
`O=C(Nc1ccncc1)Nc1cccc(Cl)c1` gave SENP8 block-1 8.0, UBC13 inh 8.5, SENP6 block 12.3, Apaf-1 inh 9.7, SENP7 inh 11.5 and SENP8 block-2 -9.6.
O=C(Nc1cc(C(=O)N2CCCC2)ccc1N1CCCC1)c1ccccc1F was read as SENP8 block-1 5.5, UBC13 inh 3.2, SENP6 block 13.0, Apaf-1 inh -17.4, SENP7 inh -1.3 and SENP8 block-2 1.4.
`Cc1cc(C)c2nc(N(CCCN(C)C)C(=O)c3ccc4c(c3)CCCC4)sc2c1` gave UBC13 inh 25.7, SENP6 block -22.1, Apaf-1 inh 42.2*, SENP7 inh 14.1, SENP8 block-2 -14.6, Apaf-1 inh conf2 21.1 and Rh110 interf inh 11.8.
`c1ccc(Nc2ccccn2)cc1` gave SENP8 block-1 7.9, UBC13 inh 1.2, SENP6 block 2.2, Apaf-1 inh 1.6, SENP7 inh 4.8 and SENP8 block-2 4.6.
S=c1[nH]c2cc(Cl)c3cccnc3c2o1 was read as SENP8 block-1 -7.4, UBC13 inh -5.3, SENP6 block 10.4, Apaf-1 inh 46.2*, SENP7 inh 7.5, SENP8 block-2 5.4, Apaf-1 inh conf2 25.9 and Rh110 interf inh 0.9.
Screening CCOc1ccc2nc(N(CCN(C)C)C(=O)c3ccc4c(c3)CCCC4)sc2c1 returned SENP8 block-1 13.6, UBC13 inh 2.9, SENP6 block -2.6, Apaf-1 inh 54.7*, SENP7 inh -2.6, SENP8 block-2 8.2, Apaf-1 inh conf2 13.8 and Rh110 interf inh -0.9.
`O=C(OCc1nc2ccccc2s1)c1ccc([N+](=O)[O-])o1` gave SENP8 block-1 34.6, UBC13 inh -9.2, SENP6 block 37.6, Apaf-1 inh 69.3*, SENP7 inh 7.6, SENP8 block-2 3.3, Apaf-1 inh conf2 14.9 and Rh110 interf inh 7.4.
